PglD DTNB – C. jejuni PglD acetyltransferase inhibitors, primary screen, biochemical, DTNB colorimetric, single point | UDP-N-acetylbacillosamine N-acetyltransferase PglD (Campylobacter jejuni) | actives 0.098% (n = 360,000) | purified PglD enzyme, DTNB colorimetric CoA detection | inhibition, % at 12.5 µM | AID 602405, 2012; in the data active means inhibition above about 16%, passing the limit was not always enough
E-selectin induc – E-selectin induction in HUVECs, primary screen, imaging, HUVEC, immunofluorescence imaging, single point. P16581. normalized: neutral wells 0, TNF-alpha wells 100. activation, % at 7.58 µM. actives 0.37% (n = 260,000). AID 686992, 2013;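 active means mean E-selectin-positive cell signal at least 10% of the positive control, reached in at least 60% of replicates, without over 20% cell loss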
Target sequence (P16581 whole entry, looked up): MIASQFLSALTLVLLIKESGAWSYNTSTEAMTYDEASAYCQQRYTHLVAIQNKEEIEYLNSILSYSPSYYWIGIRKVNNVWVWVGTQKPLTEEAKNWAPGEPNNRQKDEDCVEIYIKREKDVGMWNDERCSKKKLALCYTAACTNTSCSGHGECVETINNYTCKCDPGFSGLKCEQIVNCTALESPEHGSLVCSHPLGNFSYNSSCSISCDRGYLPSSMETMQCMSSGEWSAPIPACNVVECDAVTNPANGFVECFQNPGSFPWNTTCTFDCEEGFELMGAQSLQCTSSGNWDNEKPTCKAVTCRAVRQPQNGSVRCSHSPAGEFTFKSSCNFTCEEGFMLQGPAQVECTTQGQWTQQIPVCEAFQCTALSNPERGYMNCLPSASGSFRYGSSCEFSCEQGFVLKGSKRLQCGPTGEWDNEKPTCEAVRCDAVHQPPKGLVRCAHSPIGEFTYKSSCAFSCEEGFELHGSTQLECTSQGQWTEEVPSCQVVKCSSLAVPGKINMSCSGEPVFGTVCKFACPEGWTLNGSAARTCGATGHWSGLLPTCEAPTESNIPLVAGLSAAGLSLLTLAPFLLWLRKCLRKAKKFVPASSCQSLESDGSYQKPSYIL
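Read-out: % PE-positive cells | Test system: HUVEC | Doses: One compound dose added by pin transfer | Buffer or medium: EGM-2 over gelatin coat | Signal: Immunofluorescence imaging | Benchmarks: TNF-alpha, DMSO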
SIRT5 block – SIRT5 desuccinylase inhibitors, primary screen, biochemical, fluorescence imaging, single point, set 5; actives 1.1% (n = 330,000); NAD-dependent protein deacylase sirtuin-5, mitochondrial (Homo sapiens), Q9NXA8; inhibition, % at 15 µM; Purified SirT5, succinyl-peptide AMC, trypsin-coupled fluorescence; AID 652115, 2013; in the data active means inhibition above about 15%
ERAP1 inh – human ERAP1 aminopeptidase inhibitors, primary screen, biochemical, single point, plate reader. Endoplasmic reticulum aminopeptidase 1 (Homo sapiens), Q9NZ08. recombinant ERAP1, Leu-AMC fluorescence, 60 min. inhibition, % at 10.7 µM. actives 0.15% (n = 340,000);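 active means mean replicate inhibition of at least 30%, or all replicates individually reaching that 30% level; inactive means mean below 30% and not every replicate reaching it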
DENV2 CPE – inhibitors of DENV2 cytopathic effect, primary screen, cell-based, plate reader, single concentration; CPE inhibition, % at 9.99 µM; DENV2-infected cells, cytopathic effect rescue; actives 1.7% (n = 350,000); in the data active means CPE inhibition above about 20%, passing the limit was not always enough; tested in BHK-21 cells
Numbers stand for hits; - = inactive; ? = inconclusive; . = no result given; ! = a repeat was not active. Compounds with a hit are over-represented: about 2.5% of the library has one in this group of screens.

SMILES	PglD DTNB	E-selectin induc	SIRT5 block	ERAP1 inh	DENV2 CPE
CC(=O)Nc1ccc(SCC(=O)OCC(=O)NC(=O)NCCC(C)C)cc1	.	.	-	-	-
COc1ccc(COC(=O)c2c(C)nn(-c3ccccc3)c2Cl)cc1	-	-	-	-	-
Cc1cccc(N2C(=O)N3[C@H](c4ccc(Br)cc4)[C@@H]4C(=O)N(C(C)(C)C)C(=O)[C@@H]4[C@]3(C)C2=O)c1	-	-	-	-	26
Cc1ccc(-c2csc3nc(CN(C)Cc4ccccc4)[nH]c(=O)c23)cc1	-	.	-	-	.
O=c1[nH]c(Cc2ccc(F)cc2)nc2scc(-c3ccc(F)cc3)c12	-	-	21	-	-
Cc1ccc(S(=O)(=O)N(C)C[C@@H]2OCCCC[C@@H](C)Oc3ccc(NS(=O)(=O)c4ccc(F)cc4)cc3C(=O)N([C@H](C)CO)C[C@@H]2C)cc1	-	-	-	-	-
C[C@H]1CN([C@@H](C)CO)C(=O)CCCn2cc(nn2)CO[C@@H]1CN(C)C(=O)c1ccc(N2CCN(C)CC2)cc1	-	-	-	-	64!
COC(=O)c1ccc(N2C(c3cc(OC)cc(OC)c3)=Cc3ccc(OC)cc3C2CC(=O)c2ccco2)cc1 (stereo not drawn)	.	-	-	-	31
CC(C)(C)NC(=O)C(C1CC1)n1c(-c2ccccc2)nc2ccccc21 (stereo not drawn)	.	-	-	-	-
COc1ccc(S(=O)(=O)Nc2ccc3c(c2)C(=O)N([C@H](C)CO)C[C@H](C)[C@H](CN(C)C(=O)Nc2ccc4c(c2)OCO4)OCCCC[C@H](C)O3)cc1	-	-	17.4	-	-
N#C[C@@H]1[C@@H](c2ccccc2-c2cccc(F)c2)[C@@H](CO)N1C(=O)C1CCC1	.	-	-	-	29
O=C(O)c1cccc2c1C(=O)c1ccc(N3CCCCC3)cc1S2(=O)=O	-	-	-	-	-
CC(C)CC#Cc1ccc2c(c1)O[C@@H](CN(C)C(=O)c1cccc(F)c1)[C@H](C)CN([C@@H](C)CO)S2(=O)=O	-	-	21.7	-	-
O=[N+]([O-])c1ccc(-n2cc(-c3ccccc3)nn2)cc1	-	.	-	-	?
C[C@H]1CN([C@@H](C)CO)C(=O)c2cc(NS(C)(=O)=O)ccc2O[C@H]1CN(C)C(=O)Nc1ccccc1	-	-	-	-	-
O=C(Nc1ccn(CCCN2CCN(c3ncccn3)CC2)c(=O)n1)OCc1ccccc1	-	-	-	-	-
c1cc2cc(-c3c(-c4ccc5c(c4)OCO5)noc3-c3ccsc3)ccc2[nH]1	-	-	-	-	120
CCN(CC)C(=O)c1ncn2c1C(=O)N(C)CC2	-	-	-	-	-
CNC(=O)/C(C#N)=C/c1ccc(-c2nc3ccccc3s2)o1	-	.	-	-	-
Cc1cccc(-c2ccc(C3[C@@H]4CN(Cc5cccc(F)c5)C[C@H]3N4)cc2)c1 (stereo partly drawn)	.	-	.	.	-
COc1ccc2c3c(n(C)c2c1)[C@H](CO)N(C(=O)C1CCCC1)CC31CCN(C(=O)Nc2cccc(F)c2)CC1	.	-	-	-	28
COc1ccc(CN(CCN2CCOCC2)C(=O)c2c(F)cccc2F)cc1OC	-	.	17	-	-
C/C(=N/NC(=O)CNC(=O)c1cccnc1)c1ccco1	-	-	-	.	-
COC(=O)[C@H]1[C@H](CO)[C@H]2Cn3c(cccc3=O)[C@H]2N1C(=O)C1CC1	-	-	-	-	-
O=c1ccn(C2CC(O)C(COC(c3ccccc3)(c3ccccc3)c3ccccc3)O2)c(=O)[nH]1 (stereo not drawn)	.	.	-	-	47
SMILES	PglD DTNB	E-selectin induc	SIRT5 block	ERAP1 inh	DENV2 CPE
O=C(CC1CC1)N1CC2(C1)[C@@H](c1ccccc1)[C@@H](CO)N2Cc1cccc(F)c1	.	-	18.8	-	-
COc1ccccc1-c1ccc2c(c1)O[C@H](CN(C)S(=O)(=O)c1ccc(F)cc1)[C@H](C)CN([C@@H](C)CO)S2(=O)=O	-	-	18	-	-
C[C@H]1CN([C@@H](C)CO)C(=O)Cc2cc(NS(=O)(=O)c3cccs3)ccc2O[C@@H]1CN(C)Cc1ccc(-c2ccccc2)cc1	-	-	15	-	?
NC(=O)C1CCN(CC(O)COc2ccc(-c3ccccc3)cc2)CC1 (stereo not drawn)	-	.	-	-	50
CCC(=O)Nc1ccc2c(c1)C(=O)N(C)C[C@H](OC)[C@@H](C)CN(CC1CCCCC1)[C@H](C)CO2	-	-	18	-	-
CN=C(Nc1cc(C)nn1-c1ccccc1)c1ccccc1F	-	.	16	-	-
O=S(=O)(c1ccc(F)cc1)N1CCCCN2[C@H](CO)[C@H](c3ccc(C#CC4CCCC4)cc3)[C@@H]2C1	-	.	23	-	-
Cc1cc(=O)oc2cc(OCC(=O)NCCCN3CCCC3=O)c(Cl)cc12	-	.	-	-	-
C[C@H](CO)N1C[C@H](C)[C@H](CN(C)C(=O)c2ccncc2)OCCCC[C@H](C)Oc2ccc(NS(=O)(=O)c3cn(C)cn3)cc2C1=O	-	-	-	-	24
CCOc1cc(/C=C/C(=O)NCCc2ccc(S(N)(=O)=O)cc2)ccc1OCC(C)C	.	-	-	-	-
COc1ccc(C(C)=O)cc1COC(=O)CNC(=O)c1ccc(Cl)cc1	.	-	-	-	-
Cc1ccc(S(=O)(=O)N(C)C[C@H]2Oc3ccc(NC(=O)c4ccncc4)cc3CC(=O)N([C@H](C)CO)C[C@@H]2C)cc1	-	-	-	-	-
CO[C@@H]1CN(C)C(=O)c2cc(NC(=O)CC(F)(F)F)ccc2OC[C@@H](C)N(CC2CC2)C[C@H]1C	.	-	.	-	-
Cc1cccc(-c2ccc([C@H]3[C@@H](CO)N4CCCCN(C(=O)c5ccncc5)C[C@@H]34)cc2)c1	-	-	-	.	51
Cc1ccc(C)c(S(=O)(=O)N2CCN(C(=O)c3ccccc3Cc3ccccc3)CC2)c1	-	.	-	-	-
N#Cc1cccc(C(=O)Nc2ccccc2C(=O)NC2CC2)c1	-	-	-	-	-
CN1CCCN(C(=O)c2ccc(Cl)s2)CC1	-	-	-	-	-

Bioassay records as filed in PubChem BioAssay.
